ARFGAP1 inh – rat ARFGAP1 inhibition | Q62848 | Arfgap1-stimulated ARF1 GTP hydrolysis, GDP FP detection | inhibition, % at 16.5 µM | 360,000 compounds, 0.26% hits | AID 651572;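 active = inhibition above a per-plate limit, mean inhibition of low control wells plus 3 SD, cut at about 25% in these data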;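 note: 0% = DMSO wells with enzyme and 100% = wells lacking Arfgap1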
Target sequence (Q62848 1-136 limits assumed): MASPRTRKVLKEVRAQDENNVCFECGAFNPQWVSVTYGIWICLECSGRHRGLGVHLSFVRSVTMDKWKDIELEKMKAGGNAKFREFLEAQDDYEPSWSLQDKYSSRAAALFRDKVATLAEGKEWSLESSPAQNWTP
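Material: rat Arfgap1 GAP domain (His6, aa 1-136), purified enzyme. Also added: human ARF1(Δ1-17)-GTP substrate. Compound dosing: 16.5 µM single point, 1.26% DMSO. Timing: enzyme reaction 120 min at 25 °C after 20 min preincubation. Signal: GDP detection by fluorescence polarization. Read-out basis: percent inhibition of GAP-stimulated GDP formation, scaled between DMSO and no-Arfgap1 medians.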
ASAP1 GAP inh – inhibitors of human ASAP1 ArfGAP activity; Q9ULH1; ASAP1-stimulated ARF1 GTP hydrolysis, GDP FP detection; inhibition, % at 16.5 µM; 360,000 compounds, 0.19% hits; AID 624377; in the data active = inhibition above about 25%;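 note: 0% = vehicle with enzyme and substrate and 100% = no enzyme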
Target sequence (Q9ULH1 325-724 limits assumed): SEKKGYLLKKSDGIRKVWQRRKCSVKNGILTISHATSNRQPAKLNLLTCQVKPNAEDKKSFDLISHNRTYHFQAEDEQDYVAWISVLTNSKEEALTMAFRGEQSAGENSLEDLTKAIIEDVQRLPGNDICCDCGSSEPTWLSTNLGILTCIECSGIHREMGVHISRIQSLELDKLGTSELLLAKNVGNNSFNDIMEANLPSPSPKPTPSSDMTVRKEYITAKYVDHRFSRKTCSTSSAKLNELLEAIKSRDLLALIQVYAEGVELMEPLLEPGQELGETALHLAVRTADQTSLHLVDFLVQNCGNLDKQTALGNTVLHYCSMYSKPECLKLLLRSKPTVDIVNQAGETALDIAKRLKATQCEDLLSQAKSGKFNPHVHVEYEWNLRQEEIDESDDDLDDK
sPLA2-III inh – Blocks human group III sPLA2 activity | 370,000 compounds, 0.56% hits | inhibition, % at 12.2 µM | Q9NZ20 | QFRET BODIPY PC-A2 liposome hydrolysis, fluorescence;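 active = inhibition above mean plus 3 SD of compounds lying within the high and low control bounds, cut at about 19% in these data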;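 note: 0% = median of test compound wells and 100% = no enzyme DMSO wells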
SKKanGAS inh – inhibitors of SKKanGAS S. pyogenes growth in kanamycin (SK-promoter or general growth effect); inhibition, % at 7.5 µM; BacTiter-Glo, 6 h; 300,000 compounds, 1.3% hits;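 active = mean replicate score, as percent of positive control median, at least 50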;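 note: strain carries kanamycin resistance gene driven by streptokinase promoter and grows in 40 µg/ml kanamycin; loss of luminescence reflects streptokinase promoter inhibition or plain growth inhibition; 0% = median of DMSO wells and 100% = positive control at its reference dose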
Calb FLC – affects C. albicans growth with fluconazole; C. albicans CaCi-2 + fluconazole, Alamar Blue growth, 48 h; growth inhibition, % (concentration not given with the values); 300,000 compounds, 0.57% hits; AID 1979;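 active = growth inhibition above about 58% in most replicates, limit read from the data, passing the limit was not always enough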;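 note: all wells also contain fluconazole at 8 µg/ml as a sub-toxic cotreatment; 0% = median of DMSO wells and 100% = median of geldanamycin control wells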
ASAP1 GAP conf – confirmation of human ASAP1 inhibitors; inhibition, % at 16.5 µM; 620 compounds, 37% hits; ASAP1-stimulated Arf1 GTPase, GDP fluorescence polarization; shares compounds with ASAP1 GAP inh;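 active = mean inhibition over triplicates exceeds the hit threshold derived for the earlier primary screening run, cut at about 25% in these data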
* = called active by the depositor; ? = inconclusive; / = not tested or not shown. This is a sample that favours compounds with a hit; in the whole collection about 2.3% have one here.

SMILES | ARFGAP1 inh | ASAP1 GAP inh | sPLA2-III inh | SKKanGAS inh | Calb FLC | ASAP1 GAP conf
Cc1ccc2nc(SCC(=O)Nc3ccc(F)cc3F)[nH]c2c1 | 6 | 27* | -15 | -1 | 4 | 5
CCO[C@H]1OC(C(=O)Nc2ccccc2)=C[C@@H](c2csc3ccccc23)[C@@H]1CCCO | 16 | 25* | -31 | 10 | 27 | 19
O=C(C1CCCN(Cc2ccccc2F)C1)N1CCCC1 (stereo unspecified) | -9 | -2 | 2 | 0 | -5 | /
Cc1[nH]ccc(=O)c1OCc1c(Cl)cccc1Cl | -5 | -5 | 3 | -1 | -5 | /
CCOC(=O)C(C)(C)N(Cc1cccc(C)c1)S(=O)(=O)c1ccc(Cl)c([N+](=O)[O-])c1 | 11 | -7 | 4 | -5 | -1 | /
COc1ccc(/C=N/Nc2ccc([N+](=O)[O-])cc2)cc1O | 22 | 25* | -70 | 9 | -19 | 31*
Cc1ccc2nc(-c3cccc(Cl)c3)c(Cc3ccccc3C(F)(F)F)n2c1 | -3 | -5 | 0 | / | / | /
CCN1CCC(O)(/C=C/c2ccc(C(C)C)cc2)C(C(=O)/C=C/c2ccc(C(C)C)cc2)C1 (stereo unspecified) | 5 | 9 | -26 | / | / | /
COc1ccc(/C=N/NC(=O)c2nc(-c3ccccc3)cc(-c3ccccc3)n2)cc1O | 11 | 26* | -15 | 36 | -3 | 32*
CCN(CC)c1ccc(C(=O)NNC(=O)CCNC(=O)c2ccccc2)cc1 | -9 | -11 | -3 | / | / | /
C[C@@H](C(=O)O)[C@H]1C[C@]1(C)[C@H](NC(=O)OCc1ccccc1)c1ccccc1 | -3 | 26* | -1 | 6 | 2 | 0
CCNC(=O)c1ccc(CSc2nc3ccccc3s2)cc1 | 12 | 27* | -10 | 15 | 0 | 8
COc1ccc(Cl)cc1S(=O)(=O)NCc1cccnc1 | 11 | 26* | -5 | 3 | -1 | 8
COc1ccc(C(=O)NCC2CCN(C(=O)C(=O)c3cccs3)CC2)c(OC)c1 | 12 | -12 | 4 | / | / | /
CC1CCCN(C(=O)Nc2ccc([N+](=O)[O-])cc2)C1 (stereo unspecified) | 2 | 12 | 2 | / | / | /
CN(C)c1ccc(-c2[nH][nH]c(=O)c2NC(=O)c2ccc3ccccc3n2)cc1 | -7 | 36* | 5 | / | / | 0
O=C(Cn1c2ccc(F)cc2c2nc3n(c(=O)c21)CCS3)Nc1ccccc1F | / | / | / | 13 | 4 | /
COc1cccc(-c2nnc(SCc3cc(C)ccc3C)n2Cc2ccco2)c1 | / | / | -5 | / | / | /
Cc1ccc(S(=O)(=O)Nc2ccc(NC(=O)c3cccs3)cc2)cc1 | 6 | 25* | -30 | -13 | 9 | 7
CCOC(=O)C1=C(C)OC2(O)c3ccccc3C(=O)C12O (stereo unspecified) | 17 | 47* | 13 | 0 | -4 | 17
O=[N+]([O-])c1ccc(OCCOc2ccccc2/C=N/n2cnnc2)cc1 | -2 | 37* | 3 | -3 | 1 | 46*
O=C(O)C1Nc2c(O)cccc2C2C=CCC12 (stereo unspecified) | -3 | 26* | 1 | / | / | 20
CCCCNC(=O)C1CCCN1C(=O)NCc1ccccc1OC (stereo unspecified) | / | / | 13 | / | / | /
CC(NCc1ccco1)C(=O)N1CCN(Cc2ccccc2F)CC1 (stereo unspecified) | / | / | 11 | / | / | /
COc1ccccc1/C=N/n1cnnc1 | 1 | 9 | 0 | 3 | 6 | /
SMILES | ARFGAP1 inh | ASAP1 GAP inh | sPLA2-III inh | SKKanGAS inh | Calb FLC | ASAP1 GAP conf
COC(=O)c1cc(-c2cc3ccccc3s2)c(=O)n2c1CCC2 | / | / | -3 | / | / | /
O=C(C1CCCN(Cc2ccccc2[N+](=O)[O-])C1)N1CCCC1 (stereo unspecified) | -9 | 27* | -3 | 2 | 1 | 3
Nc1ccc2c(c1)C(=O)c1ccccc1-2 | -10 | -3 | 16 | -13 | 2 | /
CCOC(=O)Nc1ccc2c(c1)C(=NNC(N)=S)c1ccccc1-2 | 8 | 27* | -26 | / | / | 11
CC1CCN(C(=O)c2ncn3c2C(=O)N[C@H](C)C3)CC1 | 2 | -3 | 8 | / | / | /
ON=C1c2cc(OCCN3CCCCC3)ccc2-c2ccc(OCCN3CCCCC3)cc21 | / | / | / | -2 | 27 | /
C[C@@H]1ON(C)[C@H]2C[C@H]3c4[nH]c5c(-c6ccc(Cl)cc6)cccc5c4CCN3C(=O)[C@@H]12 | -1 | 9 | -5 | / | / | /
Cn1c(C(=O)Nc2ccccc2)cc2sccc21 | 14 | 31* | 2 | -5 | -10 | 10
NC(=O)c1ncn([C@@H]2O[C@H](C(=O)N[C@H](Cc3c[nH]c4ccccc34)C(=O)N3CCN(C(=O)N4CCCCC4)CC3)[C@@H](O)[C@H]2O)n1 | -5 | 9 | 4 | / | / | /
O=[N+]([O-])c1cc(C(F)(F)F)ccc1NCCc1c[nH]c2ccc(O)cc12 | 3 | 26* | -23 | 21 | 27 | 12
COc1ccc(/C=C2\SC(=S)N(CCCC(=O)NNC(=O)c3ccccc3O)C2=O)cc1 | -5 | 9 | 16 | 29 | -20 | /
COc1ccc(S(=O)(=O)NNC(=S)NCCc2ccccc2)c(OC)c1 | 6 | 26* | 15 | -2 | 1 | 4
CCOC(=O)Cc1c(C)nc2c(C#N)c[nH]n2c1=O | 17 | -10 | 5 | 1 | ? | /
N#Cc1c(N2CCCC2)nc(N)c2c(N)nc(N3CCCC3)cc12 | 12 | 27* | -4 | 5 | 43 | 8
COc1cccc(NC(=O)CN(C)C(=O)c2ccc(N3CCCCC3)c([N+](=O)[O-])c2)c1 | 7 | 25* | 0 | / | / | 4
COC(=O)c1ccc(/C=C(\C#N)C(=O)NC(C)c2ccccc2)cc1 (stereo unspecified) | -4 | -17 | -2 | -2 | 19 | /
CCCCOCCCNC(=O)C[C@@H]1C(=O)N2CCCC3=C2[C@@]1(C(=O)OCC)CCC3 | / | / | -2 | / | / | /
CN(C)c1ccc(C=NNc2nc3c([nH]2)c(=O)n(C)c(=O)n3C)cc1 | 4 | -7 | 7 | / | / | /
O=C(O)CC1(CC(=O)Nc2cc(F)ccc2Cl)CCCCC1 | 15 | 25* | 10 | 3 | -2 | 3
COc1ccccc1CNc1nc(NCCOc2ccccc2)c2sccc2n1 | 7 | 25* | -27 | / | / | 16
O=C(c1n[nH]c(=O)c2ccccc12)N1CCN(S(=O)(=O)c2ccccc2Cl)CC1 | -1 | 25* | -1 | / | / | 1
O=C(N/N=C/c1cccnc1)c1cc2c(ccc3ccccc32)o1 | 25 | 28* | -2 | -5 | 12 | 55*
C=CCn1c(SCC(=O)c2ccc(O)c(O)c2)nnc1-c1ccccc1OC | 2 | 1 | -15 | -1 | -26 | /
CCc1cc(C(=O)NNC(=S)Nc2ccccc2C)cs1 | 8 | 4 | 14 | 3 | 54 | /

Source: PubChem BioAssay (several laboratories)
